This passage reports Survival results from ChEMBL document CHEMBL1141152, “Efficient transfection of DNA by liposomes formulated with cationic gemini amphiphiles” (2005).

Assay type in all cases: functional, Rattus norvegicus
The nature of test [1]: Percentage survived cells of LA7 cell line done for 6 hr with compound (85 uM) in trypan blue exclusion dye test. An outline of the steps: (§1)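 LA7 rat mammary adenocarcinoma cells grown in DMEM with 10% FCS, penicillin/streptomycin, insulin and hydrocortisone (50 ng/mL each). Exposed 6 h to DMPC/cationic amphiphile liposomes (1/1; doubled amphiphile for single-headgroup surfactant), concentrations 425 μM to 8.5 μM; medium then replaced. Viability by Trypan blue exclusion 24 h later, counting unstained cells. Duplicates, at least five times; typical experiment shown.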

Test [2] is described as follows: Percentage survived cells of LA7 cell line done for 6 hr with compound (213 uM) in trypan blue exclusion dye test. An outline of the steps:
as §1

Test [3] in a line: Percentage survived cells of LA7 cell line done for 6 hr with compound (8.5 uM) in trypan blue exclusion dye test. In outline:
as §1

Test [4] is described as follows: Percentage survived cells of LA7 cell line done for 6 hr with compound (21.3 uM) in trypan blue exclusion dye test. In outline: as §1
Test [5] can be described thus: Percentage survived cells of LA7 cell line done for 6 hr with compound (42.5 uM) in trypan blue exclusion dye test. In outline: as §1

Consider `CCCCCCCCCCCCCCCC[N+](C)(C)CCOC.[Br-]`, for which the Survival in test [1] stood at 80%; in test [2], 50%; in test [3], 100%; in test [4], 100%; in test [5], 100%.
For the molecule `CCCCCCCCCCCCCCCC[N+](C)(C)CCCC[N+](C)(C)CCCCCCCCCCCCCCCC.[Br-].[Br-]` [CATIONIC AMPHIPHILE], the Survival is on record as 80% in test [1]; 50% in test [2]; 100% in test [3]; 100% in test [4]; 100% in test [5].
Turning to `CCCCCCCCCCCCCCCC[N+](C)(C)C[C@@H](OC)[C@@H](C[N+](C)(C)CCCCCCCCCCCCCCCC)OC.[Br-].[Br-]` [CATIONIC AMPHIPHILE], the Survival in test [3] was determined as 100%.
In the case of `CCCCCCCCCCCCCCCC[N+](C)(C)C[C@H](OC)[C@@H](C[N+](C)(C)CCCCCCCCCCCCCCCC)OC.[Br-].[Br-]` [CATIONIC AMPHIPHILE], the figures for the Survival in test [3], in test [4] and in test [5] were 100%, 80% and 30%, respectively.
For the molecule `CCCCCCCCCCCCCCCC[N+](C)(C)C[C@H](OC)[C@H](C[N+](C)(C)CCCCCCCCCCCCCCCC)OC.[Br-].[Br-]` [CATIONIC AMPHIPHILE], the values for the Survival in test [3], in test [4] and in test [5] were 100%, 90% and 10%, respectively.
